Publication PMC6215875 (Cancer Science, 2018)
Like-named read-outs stand apart in the source and are kept apart here.

What was measured:
GIST430 cells = assay: Cell cycle analysis, GIST430; assay type: cell-based; conditions: BPR1J373 at 10 nmol/L, 100 nmol/L, and 1 μmol/L
How it was run: (§1)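 Test compound added at the doses stated, and cells harvested over a time course. Cells washed twice in PBS, fixed overnight in cold 70% ethanol, and pelleted at 5000 g for 5 min. Pellets incubated with 0.2 mg/mL RNase A for 1 h, then stained with 20 μg/mL propidium iodide at room temperature. DNA content read by flow cytometry. Mean ± SE of triplicate experiments.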

[1] = Body weight and survival of GIST430 xenograft mice; assay type: in vivo; conditions: regorafenib 30 mg/kg; for body weight (mean ± SE): oral, 2 weeks, BPR1J373 50 mg/kg, sunitinib 40 mg/kg
How it was run: (§2)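 Male NOD-SCID mice (6–8 weeks, SPF) received GIST430 cells (2 × 10⁷/mouse) s.c. At 50–100 mm³, vehicle or test compound in 20% (2-hydroxypropyl)-β-cyclodextrin was given orally on days 1–5 weekly for 2 weeks. Controls n=5, treated groups n=6. Tumor volume (length × width² × π/6) and body weight were recorded three times weekly up to 16 days. Comparison: Wilcoxon rank sum.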

GIST430 xenograft = GIST430 xenograft in NOD-SCID mice; assay type: in vivo; conditions: for KIT and KIT phosphorylation in tumors compared with controls: GIST430 xenograft tumors after treatment, Figure 6B
How it was run: as §2

GIST48 cells = assay: Cell cycle analysis, GIST48; assay type: cell-based; conditions: GIST48, 1 μmol/L
How it was run: as §1

KIT mutants [2] = assay type: cell-based; conditions: 1 μmol/L; for suppression of KIT activation (phosphorylation): COS-1, 4 double mutations (∆557-558 with V654A, T670I, D820G or N822K); for suppression of KIT phosphorylation: COS-1, single mutations in exons 13, 14, and 17, 30 minutes
advanced GIST = conditions: cited from earlier work; for median PFS: advanced GIST patients
GIST-T1 cells = assay: Cell proliferation assay, GIST-T1; assay type: cell-based; conditions: imatinib-sensitive GIST-T1, Figure S2A
How it was run: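 GIST-T1 cells were grown in RPMI-1640 with 10% FBS at 37°C, 5% CO₂. 4 × 10⁴ cells were exposed to a range of test compound doses for 120 h. They were then stained with methylene blue for 1 h, and absorbance was read at […].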

KIT mutants [3] = target: KIT mutants (Homo sapiens, UniProt P10721, D816V); conditions: COS-1, D816V in exon 17; cited from earlier work
KIT mutants (Homo sapiens, UniProt P10721, D816V), sequence (P10721 26-976 D816V): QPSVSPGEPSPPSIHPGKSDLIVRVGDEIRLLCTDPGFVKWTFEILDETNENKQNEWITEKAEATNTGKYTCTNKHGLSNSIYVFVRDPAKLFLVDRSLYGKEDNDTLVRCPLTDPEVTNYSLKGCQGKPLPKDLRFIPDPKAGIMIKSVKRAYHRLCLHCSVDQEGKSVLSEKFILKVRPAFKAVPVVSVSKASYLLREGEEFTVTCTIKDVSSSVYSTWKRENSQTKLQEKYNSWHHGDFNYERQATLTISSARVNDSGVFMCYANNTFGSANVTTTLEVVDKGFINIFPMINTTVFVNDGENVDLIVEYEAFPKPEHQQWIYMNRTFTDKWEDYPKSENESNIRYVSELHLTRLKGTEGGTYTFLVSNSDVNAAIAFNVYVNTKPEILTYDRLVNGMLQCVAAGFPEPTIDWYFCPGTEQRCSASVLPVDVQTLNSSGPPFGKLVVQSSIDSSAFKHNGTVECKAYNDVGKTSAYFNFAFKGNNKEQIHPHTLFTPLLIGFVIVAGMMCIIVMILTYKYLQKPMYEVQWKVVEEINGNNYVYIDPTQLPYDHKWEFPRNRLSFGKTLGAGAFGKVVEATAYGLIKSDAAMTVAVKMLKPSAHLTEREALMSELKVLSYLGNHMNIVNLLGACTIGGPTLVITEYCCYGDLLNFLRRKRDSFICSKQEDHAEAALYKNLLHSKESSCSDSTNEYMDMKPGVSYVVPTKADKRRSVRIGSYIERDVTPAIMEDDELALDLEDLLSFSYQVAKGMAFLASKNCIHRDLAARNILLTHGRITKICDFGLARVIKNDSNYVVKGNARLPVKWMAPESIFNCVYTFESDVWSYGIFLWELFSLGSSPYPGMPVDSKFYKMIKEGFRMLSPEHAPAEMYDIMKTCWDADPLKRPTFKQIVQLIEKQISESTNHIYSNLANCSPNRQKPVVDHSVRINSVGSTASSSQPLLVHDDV

Compound	cell cycle change (GIST430 cells)	body weight (mean ± SE) [1] [g]	mice that died before completion of the experiment ([1]; 6 mice, died at day 14)	KIT and KIT phosphorylation in tumors compared with controls (GIST430 xenograft)	cell cycle change (GIST48 cells)	suppression of KIT activation (phosphorylation) (KIT mutants [2])	suppression of KIT phosphorylation (KIT mutants [2])	median PFS (advanced GIST; third-line treatment, phase III) [months]	antitumor effect vs control, P (Wilcoxon rank sum test) (GIST430 xenograft; oral, day 1 to day 5 per week for 2 weeks, BPR1J373 50 mg/kg, sunitinib 40 mg/kg)	median PFS (advanced GIST; second-line treatment) [months]	antiproliferative effect (GIST-T1 cells)	suppression of KIT phosphorylation (KIT mutants [3])	disease control rate (advanced GIST; advanced GIST, initial phase II study) [%]
CNC(=O)c1cc(Oc2ccc(NC(=O)Nc3ccc(Cl)c(C(F)(F)F)c3)c(F)c2)ccn1 [Regorafenib]	did not induce significant cell cycle changes	28.82 ± 0.52	1	decreased expression levels of KIT and KIT phosphorylation	only a mild increase in subG1 and a mild decrease in S and G2/M proportions	variable effects	differentially suppressed	4.8	–	–	–	–	–
CCN(CC)CCNC(=O)c1c(C)[nH]c(/C=C2\C(=O)Nc3ccc(F)cc32)c1C [Sunitinib]	–	29.1 ± 1.04	–	decreased expression levels of KIT and KIT phosphorylation	–	variable effects	differentially suppressed	–	0.03	6.8	best antiproliferative effects	resistant	–
Cc1cn(-c2cc(NC(=O)c3ccc(C)c(Nc4nccc(-c5cccnc5)n4)c3)cc(C(F)(F)F)c2)cn1 [Nilotinib]	–	–	–	–	Neither 1 μmol/L imatinib nor nilotinib induced S or G2/M arrest	variable effects	differentially suppressed	–	–	–	best antiproliferative effects	resistant	–
Cc1ccc(NC(=O)c2ccc(CN3CCN(C)CC3)cc2)cc1Nc1nccc(-c2cccnc2)n1 [Imatinib]	–	–	–	–	Neither 1 μmol/L imatinib nor nilotinib induced S or G2/M arrest	variable effects	differentially suppressed	–	–	–	–	resistant	81.6
